# Screening results deposited in PubChem BioAssay by Broad Institute.
# This is a sample that favours compounds with a hit; in the whole collection about 5.9% have one here.
# GASC1 inh: inhibitors of human demethylase GASC-1 KDM4C; Q9H3R0; GST-KDM4C 2-372, H3K9me3 peptide, LANCE TR-FRET; inhibition, % at 12.5 µM; 96,000 compounds, 0.15% hits; AID 720574;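 active means mean replicate inhibition above about 25%, with at least 55% of replicates also reaching it, limit read from the data, passing the limit was not always enough; inconclusive means only one of those two conditions met; inactive means neither condition met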
# Target sequence (Q9H3R0 2-372 limits assumed): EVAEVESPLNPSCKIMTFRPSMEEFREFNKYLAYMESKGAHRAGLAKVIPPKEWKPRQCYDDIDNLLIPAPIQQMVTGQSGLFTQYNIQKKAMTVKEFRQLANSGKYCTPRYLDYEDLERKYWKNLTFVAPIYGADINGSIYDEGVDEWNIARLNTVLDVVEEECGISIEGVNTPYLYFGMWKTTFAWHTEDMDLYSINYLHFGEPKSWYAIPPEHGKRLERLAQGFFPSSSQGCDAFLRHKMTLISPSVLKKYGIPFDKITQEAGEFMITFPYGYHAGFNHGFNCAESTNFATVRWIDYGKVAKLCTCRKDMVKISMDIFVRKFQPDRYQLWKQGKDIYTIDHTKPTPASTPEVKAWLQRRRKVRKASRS
#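 Material: N-terminal GST-fused human GASC-1 (KDM4C) fragment, residues 2-372. Input: 10 nM enzyme. Incubation: enzyme reaction 30 min, then detection 60 min, both room temperature. Doses: one test concentration per compound. Read-out basis: inhibition from TR-FRET ratio decrease. Detection: LANCE TR-FRET, excitation 340 nm, emissions 618 and 671 nm.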
# IDH1 mut inh: inhibitors of human IDH1 R132H; IDH1 R132H reductase, diaphorase/resazurin fluorescence, 60 min; inhibition, % at 10 µM; 70,000 compounds, 0.18% hits; AID 624101; in the data active means inhibition above about 34%; inconclusive means no clear call, values can overlap the other calls; inactive means below about 11%;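 further: 0% = DMSO and 100% = no enzyme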
# Target sequence (O75874 whole entry R132H): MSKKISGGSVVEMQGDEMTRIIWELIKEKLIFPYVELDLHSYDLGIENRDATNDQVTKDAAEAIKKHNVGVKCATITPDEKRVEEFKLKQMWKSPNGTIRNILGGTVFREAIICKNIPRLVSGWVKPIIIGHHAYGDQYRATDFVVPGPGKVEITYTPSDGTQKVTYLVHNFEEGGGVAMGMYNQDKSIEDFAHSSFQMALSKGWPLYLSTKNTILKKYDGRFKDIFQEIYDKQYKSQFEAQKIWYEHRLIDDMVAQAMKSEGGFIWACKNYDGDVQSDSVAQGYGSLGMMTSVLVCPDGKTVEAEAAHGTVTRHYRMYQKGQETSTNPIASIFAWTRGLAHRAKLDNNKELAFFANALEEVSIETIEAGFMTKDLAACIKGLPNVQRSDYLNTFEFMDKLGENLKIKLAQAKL
# T cruzi growth-1: inhibitors of T. cruzi proliferation | T. cruzi beta-gal in NIH3T3, GalScreen luminescence, 90 h | inhibition, % at 8.34 µM | 77,000 compounds, 5.9% hits | AID 624255;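 active means mean inhibition above about 93%, with at least 55% of replicates each passing it, limit read from the data, passing the limit was not always enough; inconclusive means only one of those two conditions holds; inactive means neither condition holds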
# Pf Dd2 growth: inhibitors of Plasmodium falciparum Dd2 growth | P. falciparum Dd2 growth, SYBR Green, 72 h; stronger effect = lower value | activity change, % at 10 µM | 94,000 compounds, 2.3% hits | AID 1159554; in the data active means activity change below about -80%; inconclusive means no clear call, values can overlap the other calls
# T cruzi growth-2: blocks T. cruzi growth in NIH3T3 host cells; AID 651739; inhibition, % at 8.35 µM; T. cruzi beta-gal in NIH3T3, GalScreen luminescence, 90 h; shares compounds with T cruzi growth-1; 5,600 compounds, 72% hits;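 active means mean replicate inhibition above about 95% and at least 55% of replicates individually reaching it, limit read from the data; inconclusive means only one of the two criteria is met; inactive means neither criterion is met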
# T cruzi growth-3: Trypanosoma cruzi proliferation inhibition; shares compounds with T cruzi growth-1; T. cruzi beta-gal in NIH3T3, GalScreen luminescence, 90 h; inhibition, % at 2.09 µM; 5,600 compounds, 21% hits; AID 651740;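 active means mean inhibition above about 95%, with at least 55% of replicates also reaching it, limit read from the data; inconclusive means meets just one of the two conditions; inactive means meets neither condition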;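 further: plate controls were neutral control median for no effect and positive control median for full effect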
# NIH3T3 tox: kills mouse NIH/3T3 fibroblasts; shares compounds with T cruzi growth-1; NIH/3T3 viability, CellTiter-Glo ATP luminescence, 90 h; cytotoxicity (signal decrease), % at 8.35 µM; 5,600 compounds, 14% hits; AID 651742;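 active means mean signal decrease across replicates above about 35% based on untreated-well scatter, with enough replicates individually passing, limit read from the data; inconclusive means no rule stated though some were filed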;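 further: 0% = median of neutral control wells and 100% = median of positive control wells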
# NIH3T3 tox 2: kills mouse NIH/3T3 fibroblasts; shares compounds with T cruzi growth-1; NIH/3T3 viability, CellTiter-Glo ATP luminescence, 90 h; inhibition, % at 24.9 µM; 5,600 compounds, 56% hits;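 active means mean loss of cell viability signal at or above a set limit, and enough replicates individually reaching it; inconclusive means meets only the mean limit or only the replicate share; inactive means meets neither condition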;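 further: 0% = median of neutral control wells and 100% = median of positive control wells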
# * hit, by the source's call; ? = inconclusive; nt = no result given.
SMILES,GASC1 inh,IDH1 mut inh,T cruzi growth-1,Pf Dd2 growth,T cruzi growth-2,T cruzi growth-3,NIH3T3 tox,NIH3T3 tox 2
COCCNC(=O)C[C@H]1C=C[C@@H](NC(=O)NC2CCCC2)[C@@H](CO)O1,-1,0,-28,-11,nt,nt,nt,nt
COCC#Cc1ccc2c(c1)O[C@@H](CN(C)C(=O)c1ccccc1F)[C@@H](C)CN([C@@H](C)CO)S2(=O)=O,-1,0,71,-41,nt,nt,nt,nt
O=C(C[C@H]1C[C@H]2c3cc(NC(=O)c4cccnc4)ccc3O[C@H]2[C@@H](CO)O1)NCc1ccccc1F,-2,1,6,6,nt,nt,nt,nt
CCCNC(=O)C[C@H]1C[C@@H]2c3cc(NC(=O)NC4CCCCC4)ccc3O[C@@H]2[C@H](CO)O1,-4,0,-23,10,nt,nt,nt,nt
Cc1cccc(-c2ccc([C@H]3[C@H]4CN(S(=O)(=O)c5cccc(F)c5)CC(=O)N4[C@H]3CO)cc2)c1,-2,nt,nt,-1,nt,nt,nt,nt
COCC(=O)Nc1ccc2c(c1)[C@H]1C[C@@H](CC(=O)O)O[C@@H](CO)[C@H]1O2,1,nt,nt,8,nt,nt,nt,nt
COc1cccc(NC(=O)N2[C@H](CO)[C@H](c3ccccc3)[C@@H]2CNC(C)C)c1,-1,nt,115*,-28,91,27,1,-6
COc1ccccc1-c1ccc([C@H]2[C@@H](CO)N3CCCCN(C(=O)CN4CCOCC4)C[C@@H]23)cc1,0,nt,?,19,76,71,27,65*
CC(C)NC(=O)N(C)C[C@H]1OCCCC[C@@H](C)Oc2ccc(NS(=O)(=O)c3cccs3)cc2C(=O)N([C@@H](C)CO)C[C@H]1C,-1,4,-72,nt,nt,nt,nt,nt
CC(C)NC(=O)N1CCCCN2[C@H](CO)[C@H](c3ccc(C#CC4CC4)cc3)[C@H]2C1,1,nt,110*,-5,113*,55,8,66*
COCC#Cc1ccc2c(c1)O[C@@H](CN(C)Cc1ccncc1)[C@H](C)CN([C@H](C)CO)S2(=O)=O,6,-3,109*,-4,100*,91,11,63*
Cc1ccccc1S(=O)(=O)N1CC[C@@H]2[C@@H](CO)N(C)c3ccc(-c4cccc(C#N)c4)cc3[C@@H]21,-10,nt,100*,6,99*,64,14,61*
O=C(C[C@H]1C[C@@H]2c3cc(NS(=O)(=O)c4ccccc4)ccc3O[C@@H]2[C@@H](CO)O1)NC1CCCCC1,-2,0,7,0,nt,nt,nt,nt
C[C@@H]1CCCCO[C@H](CN(C)S(=O)(=O)c2ccc(F)cc2)[C@H](C)CN([C@H](C)CO)C(=O)c2cc(NC(=O)C3CCCCC3)ccc2O1,0,-2,?,-79,112*,60,-5,11
C[C@H]1CN([C@@H](C)CO)C(=O)c2cc(NS(=O)(=O)c3cn(C)cn3)ccc2O[C@@H]1CN(C)Cc1ccc2c(c1)OCO2,-4,2,-26,24,nt,nt,nt,nt
OC[C@@H]1[C@H](c2ccc(C3=CCCC3)cc2)[C@H]2CN(CCC(F)(F)F)CCCCN12,nt,nt,103*,-77,100*,58,15,103*
C[C@@H]1CN([C@@H](C)CO)C(=O)c2cc(NC(=O)Nc3cccc4ccccc34)ccc2O[C@@H](C)CCCCO[C@H]1CN(C)Cc1ccc(Cl)c(Cl)c1,0,0,122*,-35,107*,106*,24,8
COc1ccc(S(=O)(=O)N(C)C[C@H]2Oc3ccc(NC(=O)Cn4cnnn4)cc3C(=O)N([C@H](C)CO)C[C@@H]2C)cc1,-1,-5,-80,1,nt,nt,nt,nt
C[C@@H]1CN([C@H](C)CO)C(=O)c2cc(NC(=O)Nc3ccc(F)cc3)ccc2O[C@@H](C)CCCCO[C@@H]1CN(C)Cc1ccc(Cl)c(Cl)c1,12,0,101*,-79,96*,105*,-29,-12
C[C@@H]1CN([C@H](C)CO)C(=O)Cc2cc(NC(=O)C3CC3)ccc2O[C@H]1CN(C)Cc1ccc(C(=O)Nc2ccccc2N)cc1,-1,nt,16,-21,nt,nt,nt,nt
COCC(=O)Nc1ccc2c(c1)[C@@H]1C[C@@H](CC(=O)NCc3ccncc3)O[C@@H](CO)[C@@H]1O2,0,-2,41,4,nt,nt,nt,nt
O=C(Nc1ccccc1)N1CCCCN2[C@H](CO)[C@@H](c3ccc(C#Cc4ccccc4)cc3)[C@H]2C1,21,nt,60,-60,nt,nt,nt,nt
C[C@@H]1CN([C@@H](C)CO)C(=O)c2cc(NC(=O)Cc3cn(C)c4ccccc34)ccc2O[C@@H]1CN(C)Cc1ccc(Cl)c(Cl)c1,-1,-6,84,-20,nt,nt,nt,nt
OC[C@H]1[C@H](c2ccc(C#Cc3cccnc3)cc2)[C@H]2CN(Cc3ccccc3F)CCCCN21,2,nt,110*,-71,107*,79,16,103*
O=C(C[C@@H]1C[C@H]2c3cc(NC(=O)C4CCC4)ccc3O[C@H]2[C@@H](CO)O1)NCc1ccccc1F,0,0,nt,11,nt,nt,nt,nt
SMILES,GASC1 inh,IDH1 mut inh,T cruzi growth-1,Pf Dd2 growth,T cruzi growth-2,T cruzi growth-3,NIH3T3 tox,NIH3T3 tox 2
Cc1noc(C)c1NC(=O)Nc1ccc2c(c1)CC(=O)N([C@@H](C)CO)C[C@H](C)[C@@H](CN(C)Cc1ccc(Cl)c(Cl)c1)O2,0,-1,63,9,nt,nt,nt,nt
C[C@@H]1CN([C@H](C)CO)C(=O)c2ccccc2-c2ccccc2CO[C@H]1CN(C)C(=O)Nc1ccnc(N2CCOCC2)c1,3,0,?,7,96*,74,-12,-3
Cc1ccc(S(=O)(=O)N2C[C@H](O)COC[C@H]3O[C@H](CC(=O)NCc4ccc(Cl)c(Cl)c4)CC[C@@H]32)cc1,0,nt,90,11,nt,nt,nt,nt
C[C@H](CO)N1C[C@H](C)[C@H](CN(C)Cc2ccc(C(=O)O)cc2)OCCCC[C@H](C)Oc2ccc(NC(=O)Nc3cccc4ccccc34)cc2C1=O,1,nt,29,9,nt,nt,nt,nt
COc1ccc(S(=O)(=O)N2C[C@H](O)COC[C@@H]3O[C@@H](CC(=O)NCc4ccc(Cl)c(Cl)c4)CC[C@H]32)cc1,-1,nt,109*,-12,101*,-36,-2,62*
CC(C)NC(=O)Nc1ccc2c(c1)CC(=O)N([C@@H](C)CO)C[C@@H](C)[C@@H](CN(C)S(=O)(=O)c1ccc(F)cc1)O2,1,3,27,2,nt,nt,nt,nt
CC(C)NC(=O)N1CCCCN2[C@H](CO)[C@H](c3ccc(C#Cc4ccccc4F)cc3)[C@H]2C1,-2,nt,109*,-33,104*,107*,31,103*
COc1ccccc1C#Cc1ccc([C@@H]2[C@@H](CO)N3CCCCN(C(=O)C4CCCC4)C[C@@H]23)cc1,nt,nt,117*,13,102*,98*,-19,105*
N#Cc1cccc(-c2ccc([C@@H]3[C@H]4CN(C(=O)Nc5ccccc5)CCCCN4[C@H]3CO)cc2)c1,0,nt,102*,18,105*,28,17,42*
COc1ccc(NC(=O)N2CCCCN3[C@@H](CO)[C@H](c4ccc(C5=CCCC5)cc4)[C@@H]3C2)cc1,nt,nt,84,-32,nt,nt,nt,nt
O=C(Cc1ccccc1)N1CC[C@@H]2[C@H]1c1cc(-c3ccccc3F)ccc1N[C@@H]2CO,1,nt,113*,-15,89,67,-10,53*
